For one series, the target named is CYP3A4 (Homo sapiens, UniProt P08684). As to the kind of experiment: (§1) Time-dependent inhibition of CYP3A4 in human liver microsomes using testosterone as substrate assessed as remaining activity at 30 uM preincubated with compound in presence of NADPH-generating system followed by substrate addition by UPLC analysis relative to control. The class given is ADME, Microsome. Particulars: human liver microsomes, probe testosterone, read-out: Activity; call rule not given here. The essentials: (§2)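 Compound at 30 µM preincubated at 37 °C with human liver microsomes in pH 7.4 phosphate buffer plus an NADPH-generating system. CYP3A4 activity then measured as testosterone 6β-hydroxylation by UPLC, expressed as % of DMSO control. Remaining activity = preincubated activity ÷ non-preincubated activity × 100; n = 2.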
Sequence of CYP3A4 (P08684 whole entry): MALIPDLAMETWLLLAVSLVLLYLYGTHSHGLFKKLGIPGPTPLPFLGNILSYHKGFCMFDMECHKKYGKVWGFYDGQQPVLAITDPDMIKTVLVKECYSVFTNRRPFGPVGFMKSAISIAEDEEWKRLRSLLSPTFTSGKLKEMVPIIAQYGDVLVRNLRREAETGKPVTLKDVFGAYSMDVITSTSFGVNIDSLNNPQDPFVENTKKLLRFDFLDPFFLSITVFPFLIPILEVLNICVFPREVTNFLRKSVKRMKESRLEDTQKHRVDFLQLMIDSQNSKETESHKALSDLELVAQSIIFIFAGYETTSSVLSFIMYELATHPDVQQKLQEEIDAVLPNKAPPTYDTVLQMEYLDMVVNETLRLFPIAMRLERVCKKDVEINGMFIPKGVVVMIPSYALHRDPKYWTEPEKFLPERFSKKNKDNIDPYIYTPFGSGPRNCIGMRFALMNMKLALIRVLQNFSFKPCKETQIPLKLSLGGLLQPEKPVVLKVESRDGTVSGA
Background: Liver microsomes are a subcellular fraction often used to study metabolism.

The target of series [1] is 2-acylglycerol O-acyltransferase 2 (Homo sapiens, UniProt Q3SYC2). Description: Inhibition of N-terminal FLAG-tagged full-length human MGAT2 expressed in human FreeStyle 293-F cell membrane using 13Cx18oleoyl-CoA and 2-oleoyl-glycerol as substrate preincubated for 60 mins followed by substrate addition and measured after 30 mins by RapidFire mass spectrometric analysis. The class given is cell membranes. The essentials:
(§3)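 FreeStyle293 cells transfected and harvested after 2 days; total membranes isolated by ultracentrifugation. Reaction started with 13C18 oleoyl-CoA and 2-oleoyl-glycerol (20 µM each), run 30 min at room temperature. Stopped with acetonitrile/formic acid containing 1,2-dioleoyl-glycerol; read by RapidFire/MS.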

A short description of series [2]: 1-Octanol/aqueous buffer partition coefficient, logD of the compound at pH 7.4 by HPLC analysis. The series is classed as physicochemical.
In a further series the test system is NIH3T3. Description: Cytotoxicity against BALB/c mouse 3T3 cells assessed as reduction in cell viability at 6.25 uM incubated for 1 hrs in absence of UV irradiation by Celltiter-Glo assay relative to control. The class given is toxicity, cell-based. The settings on record: nih3t3, 1 h. The essentials: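 BALB/c 3T3 cells seeded at 2.5 × 10^3 cells/well and grown 1 day. Compound at 6.25 µM in EBSS with 1 mM HEPES, preincubated 1 h. Plate kept dark (–UV) while the paired plate was irradiated. Medium replaced, cultured 24 h more. Viability read as cellular ATP by CellTiter-Glo, % of 1% DMSO control; n = 3, mean ± SD.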
Background: In ATP-based viability assays light output follows the ATP content of the culture.

Another series has as its target Cytochrome P450 3A4 (Homo sapiens, UniProt P08684). The description is as §1. The series is classed as ADME, Microsome. The settings on record: microsomes, 30 µM. The essentials: as §2
Series [3] can be described thus: Metabolic stability in mouse liver microsomes assessed as intrinsic clearance at 1 uM incubated for 15 to 30 mins in presence of NADPH-generating system by LC/MS/MS analysis. Particulars: time 15-30 min, read-out: CLH. The series is classed as ADME, Microsome. The procedure, abridged:
(§4)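 Compound at 1 µM with 0.2 mg/mL liver microsomal protein in 50 mM phosphate buffer pH 7.4. Reaction started by NADPH-generating system (5 mM MgCl2, 5 mM glucose-6-phosphate, 0.5 mM β-NADP+, 1.5 U/mL G6PDH). Stopped with acetonitrile at 15 and 30 min and analysed by LC/MS/MS. Velocity taken as slope of concentration–time plot.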

Series [4] concerns the target 2-acylglycerol O-acyltransferase 2 (Mus musculus, UniProt Q80W94). Description: Inhibition of N-terminal FLAG-tagged full-length mouse MGAT2 expressed in human FreeStyle 293-F cell membrane using 13Cx18oleoyl-CoA and 2-oleoyl-glycerol as substrate preincubated for 60 mins followed by substrate addition and measured after 30 mins by RapidFire mass spectrometric analysis. The series is classed as cell membranes. The procedure, abridged:
as §3

The nature of series [5]: MRT in mouse at 1 mg/kg, po administered as cassette dose by LC/MS/MS analysis. The class given is ADME, organism-based. The settings on record: in vivo. The procedure, abridged:
(§5)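 Non-fasted mice dosed by cassette, iv 0.1 mg/kg or po 1 mg/kg suspended in 0.5% methylcellulose aqueous solution; plasma obtained from blood by centrifugation, deproteinized with acetonitrile, and compound concentrations measured by LC/MS/MS.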

Series [6] is described as follows: Total clearance in mouse at 0.1 mg/kg, iv administered as cassette dose by LC/MS/MS analysis. The class given is ADME, organism-based. The settings on record: in vivo. The procedure, abridged:
as §5

Series [7] can be described thus: AUC in mouse at 1 mg/kg, po administered as cassette dose by LC/MS/MS analysis. The series is classed as ADME, organism-based. The settings on record: in vivo. The procedure, abridged: as §5
A short description of series [8]: Metabolic stability in human liver microsomes assessed as intrinsic clearance at 1 uM incubated for 15 to 30 mins in presence of NADPH-generating system by LC/MS/MS analysis. The series is classed as ADME, Microsome. The settings on record: time 15-30 min, read-out: CLH. The essentials:
as §4

Series [9] in a line: Oral bioavailability in mouse at 1 mg/kg administered as cassette dose by LC/MS/MS analysis. The class given is ADME, organism-based. Particulars: in vivo. The essentials:
as §5

Series [10] in a line: Volume of distribution at steady state in mouse at 0.1 mg/kg, iv administered as cassette dose by LC/MS/MS analysis. The series is classed as ADME, organism-based. The settings on record: in vivo, read-out: Vdss. The essentials: as §5
Series [11] in a line: Permeability of compound at pH 7.4 by PAMPA assay. The class given is ADME. Particulars: read-out: permeability. The essentials: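 Passive permeability measured by PAMPA at pH 7.4.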

Sequence of 2-acylglycerol O-acyltransferase 2 (Homo sapiens, UniProt Q3SYC2) (Q3SYC2 whole entry): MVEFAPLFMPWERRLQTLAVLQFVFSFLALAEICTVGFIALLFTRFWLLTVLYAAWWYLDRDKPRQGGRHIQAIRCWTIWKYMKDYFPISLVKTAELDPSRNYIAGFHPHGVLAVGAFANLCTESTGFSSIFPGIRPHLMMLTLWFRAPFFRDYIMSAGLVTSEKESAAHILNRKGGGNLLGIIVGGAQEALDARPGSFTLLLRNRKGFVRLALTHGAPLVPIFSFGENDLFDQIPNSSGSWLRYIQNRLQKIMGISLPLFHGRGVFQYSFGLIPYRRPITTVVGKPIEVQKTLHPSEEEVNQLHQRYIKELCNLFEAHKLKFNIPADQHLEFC
Sequence of 2-acylglycerol O-acyltransferase 2 (Mus musculus, UniProt Q80W94) (Q80W94 whole entry): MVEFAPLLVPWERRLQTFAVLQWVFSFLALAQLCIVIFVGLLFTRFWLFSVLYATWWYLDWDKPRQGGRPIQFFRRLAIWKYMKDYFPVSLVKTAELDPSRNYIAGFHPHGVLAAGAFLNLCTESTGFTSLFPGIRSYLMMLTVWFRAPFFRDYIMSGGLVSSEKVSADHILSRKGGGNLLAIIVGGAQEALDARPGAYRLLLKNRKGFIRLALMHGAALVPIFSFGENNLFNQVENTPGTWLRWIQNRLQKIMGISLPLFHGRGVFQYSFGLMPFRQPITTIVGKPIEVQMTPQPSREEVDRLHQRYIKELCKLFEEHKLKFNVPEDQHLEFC
Sequence of Cytochrome P450 3A4 (P08684 whole entry): as the sequence (P08684 whole entry) above

In the case of `O=C1CCCN1c1cc(S(=O)(=O)Nc2ccc(F)cc2F)cc2c1N(C(=O)Nc1ccc(C(F)(F)F)cc1)CC2`, the activity at 30 µM at CYP3A4 amounted to 43%. This compound returned an IC50 in series [1] of 3.4 nM.
`O=C1CCCN1c1cc(S(=O)(=O)Nc2c(F)cc(Cl)cc2F)cc2c1N(c1ncc(-c3ccc(C(F)(F)F)cc3F)cn1)CC2` registered a pH-dependent lipophilicity (logD) in series [2] of 4.1. For the same compound, the IC50 in series [1] was found to be 0.42 nM. In addition, the Activity in the series with NIH3T3 is listed as 98%.
`O=C1CCCN1c1cc(S(=O)(=O)Nc2ccc(C(F)(F)F)cc2F)cc2c1N(C(=O)OC1CCN(CC(F)(F)C(F)(F)F)CC1)CC2` displayed a logD in series [2] of 4.1. In addition, the activity at 30 µM at CYP3A4 stood at 93%. The IC50 in [1] was determined as 42 nM.
As for `O=C1CCCN1c1cc(S(=O)(=O)Nc2c(F)cc(Cl)cc2F)cc2c1N(c1ncc(-c3ccc(C(F)(F)F)cc3)cn1)CC2`, the logD in series [2] stood at 3.8. At Cytochrome P450 3A4, the TDI entry is “Not Active”. The compound also showed an IC50 in [1] of 0.69 nM. In addition, the Activity with NIH3T3 was 105%.
Consider `O=C1CCCN1c1cc(S(=O)(=O)Nc2c(F)cc(F)cc2F)cc2c1N(C(=O)OC1CCN(CC(F)(F)C(F)(F)F)CC1)CC2`, for which, in [2], the logD turned out to be 3.4. Moreover, the activity at 30 µM on CYP3A4 was determined as 95%. In series [1], this compound showed an IC50 of 75 nM.
Regarding `CC(=O)Nc1cc(S(=O)(=O)Nc2ccc(F)cc2F)cc2c1N(CCc1ccccc1)CC2`, the activity at 30 µM at CYP3A4 came to 13%. The compound also yielded an IC50 in [1] of 1 nM.
With `O=C1CCCN1c1cc(S(=O)(=O)Nc2c(F)cc(Cl)cc2F)cc2c1N(c1ccc(-c3ccc(C(F)(F)F)cc3)cc1)CC2`, the logD in series [2] was 4.5. In addition, the TDI entry on Cytochrome P450 3A4 is reported as “Not Active”. This compound gave an IC50 in [1] of 0.25 nM. Also, the Activity in the series on NIH3T3 was found to be 95%.
Take `O=C1CCCN1c1cc(S(=O)(=O)Nc2c(F)cc(Cl)cc2F)cc2c1N(c1ncc(-n3cc(C(F)(F)F)cn3)cn1)CC2`: the pH-dependent lipophilicity (logD) in [2] was 3.1. The IC50 in [1] amounted to 6.2 nM. The Activity with NIH3T3 worked out at 109%.
In the case of `Cn1nc(C(F)(F)F)cc1-c1cnc(N2CCc3cc(S(=O)(=O)Nc4c(F)cc(Cl)cc4F)cc(N4CCNC4=O)c32)nc1`, the pH-dependent lipophilicity (logD) in series [2] worked out at 2.7. Besides, the results for the microsomal CLint at 1 µM in series [3] and in series [8] were 33 µL/min/mg and 4 µL/min/mg, respectively. Besides, the IC50 in series [1] came to 3.7 nM; in series [4] it was 1.9 nM. In addition, the Activity in the series with NIH3T3 is 111%. This compound returned an MRT in series [5] of 2.3 h. This compound also gave a clearance in series [6] of 39.5 mL/min/kg. For the same compound, the AUC in series [7] came out at 72 ng·h/mL. In addition, the bioavailability in [9] came to 16%. Further, the Vd in series [10] is 1.96 L/kg. In addition, in series [11], the Papp was determined as 4 ×10⁻⁶ cm/s.
Consider `O=C1CCCN1c1cc(S(=O)(=O)Nc2c(F)cc(Cl)cc2F)cc2c1N(c1ncc(-n3ccc(C(F)(F)F)n3)cn1)CC2`, for which the logD in [2] was 3.1. In series [1], this compound yielded an IC50 of 8.2 nM. For the same compound, the Activity with NIH3T3 was 105%.
In [2], `O=C1CCCN1c1cc(S(=O)(=O)Nc2c(F)cc(Cl)cc2F)cc2c1N(C(=O)Nc1ccc(C(F)(F)F)cc1)CC2` showed a logD of 3.3. For the same compound, the activity at 30 µM at CYP3A4 was found to be 89%. Further, the IC50 in [1] is 30 nM.
In the same order, the values of `O=C1CCCN1c1cc(S(=O)(=O)Nc2c(F)cc(Cl)cc2F)cc2c1N(C(=O)OC1CCN(CC(F)(F)C(F)(F)F)CC1)CC2` are 3.8, 82% and 19 nM.
In turn, `Cc1cc(C(F)(F)F)nn1-c1cnc(N2CCc3cc(S(=O)(=O)Nc4c(F)cc(Cl)cc4F)cc(N4CCCC4=O)c32)nc1` gave a logD in series [2] of 2.9. Also, the microsomal CLint at 1 µM in [3] was 27 µL/min/mg. In addition, the IC50 in series [1] was determined as 2.1 nM; in series [4], 1.1 nM. Moreover, the Activity in the series on NIH3T3 is 112%. The same compound came in with an MRT in series [5] of 2.6 h. For the same compound, in series [6], the clearance is 7.85 mL/min/kg. Moreover, the AUC in series [7] was found to be 1120 ng·h/mL. The compound further gave a bioavailability in series [9] of 52%. In addition, the Vd in series [10] was 1.02 L/kg. Also, the Papp in [11] was determined as 18.5 ×10⁻⁶ cm/s.
In [2], `O=C1CCCN1c1cc(S(=O)(=O)Nc2ccc(F)cc2F)cc2c1N(C(=O)OC1CCN(CC(F)(F)C(F)(F)F)CC1)CC2` displayed a logD of 3.7. Besides, the activity at 30 µM at CYP3A4 was 59%. Besides, the half-maximal inhibitory concentration (IC50) in [1] is 4.1 nM.

As a reminder, the IC50 is the concentration needed to halve the response being measured. Usually logD stands for the decadic logarithm of the distribution of all forms, ionised or not, between an organic phase and buffer at a given pH. Low values mean a more hydrophilic compound, high ones a more lipophilic compound. Usually MRT stands for a mean duration of stay, worked out from the concentration-time curve. The term clearance denotes the rate of elimination divided by the concentration. Read a high clearance as a high capacity for elimination. The AUC is the area under the concentration-time curve, a measure of exposure. Read a low AUC as less exposure. As usually defined, the bioavailability is dose-corrected exposure relative to a reference, in per cent. Low readings indicate poor availability, high ones good availability.

For the origin of these results see ChEMBL document CHEMBL5678813, “Optimization of a novel series of N-phenylindoline-5-sulfonamide-based acyl CoA:monoacylglycerol acyltransferase-2 inhibitors: Mitigation of CYP3A4 time-dependent inhibition and phototoxic liabilities” (Bioorg Med Chem, 2015).
